# Measured values collected from several papers.
# Lines come from different studies, so protocols differ.
SMILES,tested on,assay,setting,endpoint,result
O=c1[nH]c(NCc2ccc(Cl)c(Cl)c2)nc2ncn(CCCCCN3CCOCC3)c12,Eggerthella lenta,"microbial growth, agar dilution",48 h,MIC,> 32 µg/mL
Cc1ccc(C(CS(=O)(=O)c2ccccc2)=NN=C2N=C(c3ccc(Br)cc3)CS2)cc1,SK-MEL-23,"cell growth or viability, MTT","25 µM, 48 h",viability,54.9%
CCCCOc1ccc(-c2cnc3c(n2)CCCC3)cc1,Haemonchus contortus,parasite motility,"72 h, larva",IC50,6.9 µM
O=C(Nc1ccccc1-c1ccc(F)c(F)c1)c1nccnc1C(F)(F)F,Cladosporium cucumerinum,microbial growth,,EC50,< 0.1 µg/mL
Cc1ncc([N+](=O)[O-])n1CCO,Eggerthella lenta,"microbial growth, agar dilution",48 h,MIC,0.5 µg/mL
C[C@@H](Oc1cc(-c2cnn(C3CCNCC3)c2)cnc1N)c1c(Cl)ccc(F)c1Cl,NCI-H2228,"cell growth or viability, MTT","0.04 µg/mL, 72 h",inhibition,45.9%
CCCCCc1ccc(-c2cnc3c(n2)CCCC3)cc1,Haemonchus contortus,parasite motility,"72 h, larva",IC50,14.4 µM
Cc1cc(Nc2ncc(Cl)c(Nc3ccccc3S(=O)(=O)C(C)C)n2)c(OC(C)C)cc1C1CCNCC1,NCI-H2228,"cell growth or viability, MTT","5 µg/mL, 72 h",inhibition,93.5%
Cc1ccc(C(CS(=O)(=O)c2ccccc2)=NNC2=NC(=O)C(=NNc3ccccc3)S2)cc1,SK-MEL-23,"cell growth or viability, MTT","6.3 µM, 48 h",viability,36.3%
CCCCc1cccc(-c2cnc3c(n2)CCCC3)c1,Haemonchus contortus,parasite motility,"24 h, larva",IC50,32.4 µM
Cc1ccc(C(CS(=O)(=O)c2ccccc2)=NNC2=NC(=O)C(=NNc3ccc([N+](=O)[O-])cc3)S2)cc1,SK-MEL-23,"cell growth or viability, MTT","6.3 µM, 48 h",viability,56.6%
CCCCOc1cccc(-c2cnc3c(n2)CCCC3)c1,Haemonchus contortus,parasite motility,"72 h, larva",IC50,17.7 µM
